Experimental data from different studies.
Protocols differ between the studies behind these lines. pIC50: −log10 of the molar value. Values after ≈ are worked out from the molar mass of the structure shown.

For `C#Cc1ccc(C=NNC(=O)c2ccc(Br)cc2)c(O)c1`, the MIC80 was 0.03 µg/mL (≈ 0.0874 µM) (Cryptococcus neoformans; microbial growth, broth dilution; pH 7.4).
With `N.N.[Cl][Pt][Cl]` the inhibition was 100% (OCI-LY19; cell growth or viability, ATP luminescence; 10 µM, 72 h).
For `O=C1CCP(=[Se])(c2ccccc2)CC1`, the pIC50 was < 4.00 (HaCaT; cell growth or viability, MTT; 72 h).
The MIC of `CC[C@H](C)C[C@H](C)CCCCCCCCC(=O)N[C@H]1C[C@@H](O)[C@@H](NCCN)NC(=O)[C@@H]2[C@@H](O)CCN2C(=O)[C@H]([C@H](O)CCN)NC(=O)[C@H]([C@H](O)[C@@H](O)c2ccc(O)cc2)NC(=O)[C@@H]2C[C@@H](O)CN2C(=O)[C@H]([C@@H](C)O)NC1=O` is reported as 0.25 µg/mL (≈ 0.229 µM) (Nakaseomyces glabratus; microbial growth, broth dilution; ATCC15126; 48 h).
`C#Cc1ccc(C(=O)NN=Cc2c(O)cccc2C#C)cc1` gave an MIC80 of 0.015 µg/mL (≈ 0.052 µM) (Cryptococcus neoformans; microbial growth, broth dilution; pH 7.4).
With `COc1cnc(OC)n2nc(NS(=O)(=O)c3c(OCC(F)F)cccc3C(F)(F)F)nc12` the inhibition was 0.69% (HaCaT; cell growth or viability, CCK-8; 50 µM, 72 h).
With `CC[C@@]1(O)C(=O)OCc2c1cc1n(c2=O)Cc2cc3ccccc3nc2-1` the pIC50 was 4.28 (SNB-19; cell growth or viability, SRB; 48 h).
The pIC50 of `N.N.[Cl][Pt][Cl]` is reported as 5.20 (HaCaT; cell growth or viability, MTT; 72 h).
For `C#Cc1ccc(C=NNC(=O)c2ccc(Br)c(O)c2)c(O)c1`, the MIC80 was 1 µg/mL (≈ 2.78 µM) (Cryptococcus neoformans; microbial growth, broth dilution; pH 7.4).
`O=C/C=C/c1ccccc1` has an inhibition zone of 8 mm (Bacillus subtilis; microbial growth, well diffusion; MTCC121; 1000 µg/mL, 18 h).
The MFC of `C#Cc1cccc(C=NNC(=O)c2ccc(Br)c(Br)c2)c1O` is reported as 0.12 µg/mL (≈ 0.284 µM) (Cryptococcus neoformans; microbial killing).
`O=C1CCP(c2ccccc2)CC1` has a pIC50 of 4.13 (HaCaT; cell growth or viability, MTT; 72 h).
The inhibition of `CC(=O)O[C@H]1C(=O)[C@@]2(C)[C@H]([C@H](OC(=O)c3ccccc3)[C@]3(O)C[C@H](OC(=O)[C@H](O)[C@@H](NC(=O)c4ccccc4)c4ccccc4)C(C)=C1C3(C)C)[C@]1(OC(C)=O)CO[C@@H]1C[C@@H]2O` is reported as > 90% (HaCaT; cell growth or viability, CCK-8; 12.5 µM, 72 h).
